Assay results from ChEMBL document CHEMBL3872252, “New bithiazolyl hydrazones: Novel synthesis, characterization and antitubercular evaluation” (Bioorg Med Chem Lett, 2017).
Converted amounts (≈) assume the structure as drawn.

Key:
[1] = system: Staphylococcus aureus; experiment: Growth inhibition of Staphylococcus aureus at 10 ug/ml; format: functional; conditions: read-out: GI
[2] = system: Bacillus subtilis; experiment: Growth inhibition of Bacillus subtilis at 10 ug/ml; format: functional; conditions: read-out: GI
[3] = system: Bacillus subtilis; experiment: Growth inhibition of Bacillus subtilis at 3 ug/ml; format: functional; conditions: read-out: GI
Method in brief: (§1)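 Screened against Gram-negative E. coli and P. aeruginosa and Gram-positive S. aureus and B. subtilis. Compound was tested at 3 µg/ml, and the read-out is percent growth inhibition.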

[4] = Antitubercular activity against Mycobacterium tuberculosis H37Ra ATCC 25177 active stage infected in human THP1 cells measured on day 8 by nitrate reductase assay; format: functional, THP-1; conditions: ATCC 25177, 192 h
[5] = system: Pseudomonas aeruginosa; experiment: Growth inhibition of Pseudomonas aeruginosa at 10 ug/ml; format: functional; conditions: read-out: GI
[6] = system: Bacillus subtilis; experiment: Growth inhibition of Bacillus subtilis at 30 ug/ml; format: functional; conditions: read-out: GI
[7] = Selectivity index, ratio of GI50 for human HCT116 cells to MIC90 for Mycobacterium bovis BCG ATCC 35743 active stage; format: toxicity, cell-based, HCT-116; conditions: read-out: Selectivity Index
Method in brief: (§2)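 Cytotoxicity was measured on human MCF-7, HCT116 and THP-1 cells by MTT assay, with paclitaxel as reference. GI50 is the concentration inhibiting 50% of cell growth. The selectivity index is GI50 for the given cell line divided by MIC90 for the given mycobacterial strain and stage.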

[8] = Selectivity index, ratio of GI50 for human HCT116 cells to MIC90 for Mycobacterium tuberculosis H37Ra ATCC 25177 dormant stage; format: toxicity, cell-based, HCT-116; conditions: read-out: Selectivity Index
Method in brief: (§3)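 Cytotoxicity was measured on human MCF-7, HCT116 and THP-1 cells by MTT assay, with paclitaxel as reference. The selectivity index is GI50 for the given cell line divided by MIC90 for the given mycobacterial strain and stage.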

[9] = Selectivity index, ratio of GI50 for human MCF7 cells to MIC90 for Mycobacterium bovis BCG ATCC 35743 dormant stage; format: toxicity, cell-based; conditions: read-out: Selectivity Index; method in brief: as §3
[10] = Selectivity index, ratio of GI50 for human THP1 cells to MIC90 for Mycobacterium bovis BCG ATCC 35743 active stage; format: toxicity, cell-based, THP-1; conditions: read-out: Selectivity Index; method in brief: as §2
[11] = system: Staphylococcus aureus; experiment: Antibacterial activity against Staphylococcus aureus; format: functional
[12] = system: Escherichia coli; experiment: Antibacterial activity against Escherichia coli; format: functional
[13] = Selectivity index, ratio of GI50 for human HCT116 cells to MIC90 for Mycobacterium tuberculosis H37Ra ATCC 25177 active stage; format: toxicity, cell-based, HCT-116; conditions: read-out: Selectivity Index; method in brief: as §2
[14] = system: Pseudomonas aeruginosa; experiment: Growth inhibition of Pseudomonas aeruginosa at 3 ug/ml; format: functional; conditions: read-out: GI; method in brief: as §1
[15] = system: Staphylococcus aureus; experiment: Growth inhibition of Staphylococcus aureus at 30 ug/ml; format: functional; conditions: read-out: GI
[16] = system: Pseudomonas aeruginosa; experiment: Growth inhibition of Pseudomonas aeruginosa at 30 ug/ml; format: functional; conditions: read-out: GI
[17] = Selectivity index, ratio of GI50 for human THP1 cells to MIC90 for Mycobacterium tuberculosis H37Ra ATCC 25177 dormant stage; format: toxicity, cell-based, THP-1; conditions: read-out: Selectivity Index; method in brief: as §3
[18] = Antitubercular activity against Mycobacterium tuberculosis H37Ra ATCC 25177 dormant stage measured on day 12 by XTT reduction menadione based two-fold dilution assay; format: functional; conditions: ATCC 25177, 288 h
Method in brief: (§4)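 M. tuberculosis H37Ra ATCC 25177 was exposed to 0.7–100 μg/mL in two-fold steps (0.7, 1.5, 3.1 … 100). Active stage was read after 8 days and dormant stage after 12 days of incubation. Inhibition was read by XTT reduction menadione assay (XRMA), absorbance 470 nm. MIC90 is the concentration giving ≥90% inhibition (µg/mL).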

[19] = Antitubercular activity against Mycobacterium bovis BCG ATCC 35743 dormant stage measured on day 12 by nitrate reductase based two-fold dilution assay; format: functional, Mycobacterium bovis BCG str. ATCC 35743; conditions: Mycobacterium tuberculosis variant bovis BCG, ATCC 35743, 288 h
[20] = Cytotoxicity against human HCT116 cells by MTT assay; format: toxicity, cell-based, HCT-116
[21] = system: Escherichia coli; experiment: Growth inhibition of Escherichia coli at 30 ug/ml; format: functional; conditions: read-out: GI
[22] = system: Escherichia coli; experiment: Growth inhibition of Escherichia coli at 3 ug/ml; format: functional; conditions: read-out: GI; method in brief: as §1
[23] = system: Pseudomonas aeruginosa; experiment: Antibacterial activity against Pseudomonas aeruginosa; format: functional
[24] = Cytotoxicity against human MCF7 cells by MTT assay; format: toxicity, cell-based
[25] = Selectivity index, ratio of GI50 for human THP1 cells to MIC90 for Mycobacterium tuberculosis H37Ra ATCC 25177 active stage; format: toxicity, cell-based, THP-1; conditions: read-out: Selectivity Index; method in brief: as §2
[26] = system: Bacillus subtilis; experiment: Antibacterial activity against Bacillus subtilis; format: functional
[27] = Selectivity index, ratio of GI50 for human HCT116 cells to MIC90 for Mycobacterium bovis BCG ATCC 35743 dormant stage; format: toxicity, cell-based, HCT-116; conditions: read-out: Selectivity Index; method in brief: as §3
[28] = Cytotoxicity against human THP1 cells by MTT assay; format: toxicity, cell-based, THP-1
[29] = system: Staphylococcus aureus; experiment: Growth inhibition of Staphylococcus aureus at 3 ug/ml; format: functional; conditions: read-out: GI; method in brief: as §1
[30] = Selectivity index, ratio of GI50 for human MCF7 cells to MIC90 for Mycobacterium tuberculosis H37Ra ATCC 25177 dormant stage; format: toxicity, cell-based; conditions: read-out: Selectivity Index; method in brief: as §3
[31] = Antitubercular activity against Mycobacterium tuberculosis H37Ra ATCC 25177 dormant stage infected in human THP1 cells measured on day 12 by nitrate reductase assay; format: functional, THP-1; conditions: ATCC 25177, 288 h
[32] = Selectivity index, ratio of GI50 for human MCF7 cells to MIC90 for Mycobacterium tuberculosis H37Ra ATCC 25177 active stage; format: toxicity, cell-based; conditions: read-out: Selectivity Index; method in brief: as §2
[33] = Antitubercular activity against Mycobacterium tuberculosis H37Ra ATCC 25177 active stage measured on day 8 by XTT reduction menadione based two-fold dilution assay; format: functional; conditions: ATCC 25177, 192 h; method in brief: as §4
[34] = Antitubercular activity against Mycobacterium bovis BCG ATCC 35743 active stage measured on day 8 by nitrate reductase based two-fold dilution assay; format: functional, Mycobacterium bovis BCG str. ATCC 35743; conditions: Mycobacterium tuberculosis variant bovis BCG, ATCC 35743, 192 h
[35] = Selectivity index, ratio of GI50 for human MCF7 cells to MIC90 for Mycobacterium bovis BCG ATCC 35743 active stage; format: toxicity, cell-based; conditions: read-out: Selectivity Index; method in brief: as §2
[36] = system: Escherichia coli; experiment: Growth inhibition of Escherichia coli at 10 ug/ml; format: functional; conditions: read-out: GI
[37] = Selectivity index, ratio of GI50 for human THP1 cells to MIC90 for Mycobacterium bovis BCG ATCC 35743 dormant stage; format: toxicity, cell-based, THP-1; conditions: read-out: Selectivity Index; method in brief: as §3

COc1ccc(-c2csc(N/N=C(\C)c3sc(-c4ccccc4)nc3C)n2)cc1
inhibition of growth at 10 µg/mL [1]: 69.2%
inhibition of growth at 10 µg/mL [2]: 66.8%
inhibition of growth at 3 µg/mL [3]: 44.9%
MIC90 [4]: 12.3 µg/mL (≈ 29.3 µM)
inhibition of growth at 10 µg/mL [5]: 69.9%
inhibition of growth at 30 µg/mL [6]: 82.5%
selectivity ratio [7]: 7
selectivity ratio [8]: 14
selectivity ratio [9]: 7
selectivity ratio [10]: 7
MIC [11]: > 30 µg/mL
MIC [12]: > 30 µg/mL
selectivity ratio [13]: 15
inhibition of growth at 3 µg/mL [14]: 48.7%
inhibition of growth at 30 µg/mL [15]: 83.7%
inhibition of growth at 30 µg/mL [16]: 85%
selectivity ratio [17]: 14
IC50 [18]: 0.075 µg/mL (≈ 0.178 µM)
MIC90 [18]: 7.15 µg/mL (≈ 17 µM)
IC50 [19]: 2.82 µg/mL (≈ 6.71 µM)
MIC90 [19]: 14 µg/mL (≈ 33.3 µM)
GI50 ([20]; HCT116 cells): > 100 µg/mL
GI90 ([20]; hct-116): > 100 µg/mL
inhibition of growth at 30 µg/mL [21]: 84.6%
inhibition of growth at 3 µg/mL [22]: 52.1%
MIC [23]: > 30 µg/mL
GI50 ([24]; MCF7 cells): > 100 µg/mL
GI90 ([24]; mcf7): > 100 µg/mL
selectivity ratio [25]: 15
MIC [26]: > 30 µg/mL
selectivity ratio [27]: 7
GI50 ([28]; THP1 cells): > 100 µg/mL
GI90 ([28]; thp-1): > 100 µg/mL
inhibition of growth at 3 µg/mL [29]: 48.8%
selectivity ratio [30]: 14
MIC90 [31]: 9.38 µg/mL (≈ 22.3 µM)
selectivity ratio [32]: 15
IC50 [33]: 0.078 µg/mL (≈ 0.185 µM)
MIC90 [33]: 6.87 µg/mL (≈ 16.3 µM)
IC50 [34]: 2.43 µg/mL (≈ 5.78 µM)
MIC90 [34]: 13.5 µg/mL (≈ 32.1 µM)
selectivity ratio [35]: 7
inhibition of growth at 10 µg/mL [36]: 71.1%
selectivity ratio [37]: 7

NC[C@H]1O[C@H](O[C@H]2[C@H](O)[C@@H](O[C@H]3O[C@H](CO)[C@@H](O)[C@H](N)[C@H]3O)[C@H](N)C[C@@H]2N)[C@H](O)[C@@H](O)[C@@H]1O [KANAMYCIN]
MIC [11]: > 30 µg/mL
MIC [12]: 1.62 µg/mL (≈ 3.34 µM)
MIC [23]: 0.49 µg/mL (≈ 1.01 µM)
MIC [26]: 1.35 µg/mL (≈ 2.79 µM)

CC1(C)S[C@@H]2[C@H](NC(=O)[C@H](N)c3ccccc3)C(=O)N2[C@H]1C(=O)O [AMPICILLIN]
MIC [11]: 1 µg/mL (≈ 2.86 µM)
MIC [12]: 1.46 µg/mL (≈ 4.18 µM)
MIC [23]: 4.36 µg/mL (≈ 12.5 µM)
MIC [26]: 10.3 µg/mL (≈ 29.5 µM)
